Bioassay records from PubChem BioAssay.
PLK1 kinase inh = blocks human PLK1 kinase activity; P53350; recombinant PLK1 kinase, TR-FRET peptide phosphorylation; inhibition, % at 10 µM; actives 0.53% (n = 97,000);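 active means inhibition of 50% or more in the single-concentration screen; inactive means inhibition below 50%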;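 further: 0% = DMSO max control and 100% = H-89 dihydrochloride min control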
Target sequence (P53350 whole entry, looked up): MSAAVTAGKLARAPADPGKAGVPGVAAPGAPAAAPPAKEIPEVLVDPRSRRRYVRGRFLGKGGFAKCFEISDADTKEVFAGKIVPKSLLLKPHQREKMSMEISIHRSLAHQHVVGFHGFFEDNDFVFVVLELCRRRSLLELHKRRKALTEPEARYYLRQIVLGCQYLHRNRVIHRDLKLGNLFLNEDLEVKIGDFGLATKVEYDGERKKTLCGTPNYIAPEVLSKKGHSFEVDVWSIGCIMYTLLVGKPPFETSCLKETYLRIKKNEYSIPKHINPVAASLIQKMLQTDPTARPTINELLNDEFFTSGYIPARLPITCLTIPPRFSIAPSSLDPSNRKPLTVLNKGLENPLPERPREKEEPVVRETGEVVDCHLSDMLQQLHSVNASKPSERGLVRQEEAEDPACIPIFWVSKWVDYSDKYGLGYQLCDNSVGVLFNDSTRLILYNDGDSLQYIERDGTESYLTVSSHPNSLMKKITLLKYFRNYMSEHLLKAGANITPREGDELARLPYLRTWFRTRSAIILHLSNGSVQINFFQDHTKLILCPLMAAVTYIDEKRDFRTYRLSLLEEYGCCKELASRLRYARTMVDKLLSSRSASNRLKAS
HIV Rev-RRE inh = HIV Rev-RRE protein-RNA interaction inhibition; P05866; Rev peptide-RRE RNA binding, FRET; inhibition, % at 8 µM; actives 0.79% (n = 97,000);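 active means inhibition above the screen-wide mean plus 3 SD, cut at about 35% in these data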;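 further: 0% = median DMSO wells and 100% = median Neomycin B control wells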
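Assay system: Labelled RRE RNA duplex and labelled Rev peptide | Times: 5 min preincubation and 15 min binding, 25 °C | Detection: FRET, ex 480 nm, em 540 and 671 nm | Evaluation: % inhibition of FRET ratio versus controls | Benchmarks: DMSO wells as 0% and neomycin B wells as 100% inhibition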
PTPN22 act = LYP (human) phosphatase activation. Q9Y2R2. recombinant LYP, DiFMUP fluorescence; 0 = plate median, 100 = signal doubled. activation, % at 2 µM. actives 0.11% (n = 96,000);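 active means activation at 2 µM above a set limit, the mean plus 5 SD, cut at about 37% in these data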
PLAP act = activates human placental alkaline phosphatase; AID 696; activation fold at 20 µM; purified PLAP enzyme, luminescent substrate read-out; hits give high values; P05187; actives 1.2% (n = 96,000); in the data active means activation fold above about 2
PTPN22 inh 2 = blocks human PTPN22 phosphatase activity; Q9Y2R2; recombinant LYP catalytic domain, DiFMUP fluorescence; inhibition, % at 2 µM; actives 0.21% (n = 96,000);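 active means inhibition at 2 µM at or above a set limit, the screen mean plus 3 SD, cut at about 24% in these data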;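 further: 0% = DMSO with enzyme and 100% = enzyme fully blocked by orthovanadate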
Plk1 PBD FP = Plk1 (human) PBD binding inhibition; P53350; Plk1 PBD phosphopeptide binding, fluorescence polarization; inhibition, %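 (tested at about 20 µM)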; actives 0.13% (n = 97,000); in the data active means inhibition above about 34%, passing the limit was not always enough
Starred values were filed as active, the others as inactive; / = not tested or not shown; [ ] = dose if it differs, or a comment. Rows were chosen to be rich in hits. Some 2.7% of all compounds tested hit in one or more screens of this group.

SMILES	PLK1 kinase inh	HIV Rev-RRE inh	PTPN22 act	PLAP act	PTPN22 inh 2	Plk1 PBD FP
O=C(Nc1ccc(N2CCN(Cc3ccccc3Cl)CC2)cc1)c1cccnc1	-10	2	8	1	-12	6
COc1cc(C(=O)NNC(=O)NC2CCCCC2)cc(OC)c1OC	-9	7	1	0.9	3	-28
Cc1ccc(S(=O)(=O)NCC(=O)N(CC(=O)NC2CCCC2)c2ccc3c(c2)OCCO3)cc1	-6	2	3	1.3	-5	-4
CCOc1ccc(NC(=O)NCCCN2CCCC2)cc1	9	13	-5	0.9	8	27
CCOc1ccccc1NC(=O)NC1(C(=O)N2CCN3CCCC3C2)CCCCC1 (stereo not given)	-2	4	2	2.1*	-5	16
O=C(CCC1CCCC1)Nc1ccc(Br)cn1	-16	-4	0	1	-2	19
CCCCCSc1nnc2c(n1)OC(C)N(C(C)=O)c1ccccc1-2 (stereo not given)	57*	6	/	1.6	/	22
CCOC(=O)c1ccc(NC(=O)CCc2nc(-c3ccc(C)cc3)no2)cc1	64*	18	5	0.8	-2	-3
COc1ccc(N/N=C(/Oc2ccc([N+](=O)[O-])cc2)C(C)=O)cc1	-13	5	-6	/	5	2
CCn1c(-c2cc(-c3cc(OC)ccc3OC)nc3ccccc23)n[nH]c1=S	-11	-8	-4	2.3*	2	2
CCOc1ccc(C)cc1S(=O)(=O)NC1CCCCC1	-5	1	3	2.2*	-9	10
Cc1ccc(N=Cc2sc(O)c3ccccc23)c(C)c1	-9	93*[fluorescence artefact?]	2	0.9	-1	23
CCC(OC(=O)CC1Sc2ccccc2NC1=O)C(=O)NCC1CCCO1 (stereo not given)	-3	1	1	2*	-2	22
Cc1ccc2nc(SCC(=O)c3ccc4c(c3)OCO4)[nH]c2c1	-11	-1	9	0.9	-7	-17
O=C(NC(NC(=S)Nc1ccccc1)C(Cl)(Cl)Cl)c1cccc(Cl)c1 (stereo not given)	-11	8	4	0.8	0	9
COc1ccc(NC(=O)c2cc3c(-c4ccc(OC)c(OC)c4)nn(C)c3s2)cc1OC	0	5	4	2.3*	-6	6
CCCc1[nH]nc2c1C(c1cccc(OC(=O)c3ccco3)c1)C(C#N)=C(N)O2 (stereo not given)	23	16	0	1.5	-1	25
O=c1c2cn[nH]c2[nH]c(=S)n1-c1ccccc1	-6	5	6	/	-6	-38
CCOC(=O)c1ccc(NC(=O)CCc2nc(-c3ccc(Cl)cc3)no2)cc1	-4	8	6	1	-9	8
CCc1cccc(NC(=O)CN(c2ccc(OC)cc2)S(=O)(=O)c2c(C)n[nH]c2C)c1	-16	13	5	2.4*	-7	14
CCN(CC)C(=O)c1cc(-c2ccc(Br)cc2)on1	-8	6	8	1.1	-10	-12
CCOC(=O)c1c(NC(=O)Nc2ccc(Cl)cc2)sc(C)c1C	-10	6	-2	0.8	5	-4
S=c1[nH]nc(-c2cc(-c3ccco3)[nH]n2)n1-c1ccccc1	1	4	9	2.1*	-6	-8
Oc1oc(-c2ccccc2)nc1C=NCc1ccccc1	3	8	6	0.6	-4	1
O=C(NNc1nc2ccccc2s1)C1CC1	-14	8	3	2.2*	0	-13
SMILES	PLK1 kinase inh	HIV Rev-RRE inh	PTPN22 act	PLAP act	PTPN22 inh 2	Plk1 PBD FP
O=C(N/N=C/c1cc(Br)ccc1O)C(=O)Nc1ccccc1OC(F)(F)C(F)F	-13	49*	-19	1.1	23	2
COc1ccc(CC(=O)N2N=C(C)CC2(O)c2cccnc2)cc1 (stereo not given)	-16	3	-4	2.1*	3	6
CN1CC=C2C(C#N)=C(N)C(C#N)(C#N)[C@H](c3cccc(Cl)c3)C2C1 (stereo not given in full)	2	64*	2	1	-5	-30
CCCCCOC(=O)C1[C@H]2C(=O)N(c3ccccc3CC)C[C@]23C=C[C@H]1O3 (stereo not given in full)	-4	5	-5	1.2	3	-7
COc1ccccc1-n1cnc2cc(NCc3ccccn3)ccc21	-12	4	-14	1	16	-15
CCc1ccccc1N1CC23C=CC(O2)C(C(=O)OC)C3C1=O (stereo not given)	57*	12	/	1	/	10
COc1ccccc1NC(=O)N1CCN(c2ccccn2)CC1	62*	9	/	0.9	/	6
COc1ccc(NC(=O)c2ccco2)cc1N	-2	4	7	1.2	-8	16
CC1=C(C(=O)Nc2ccccc2C)C(c2cccnc2)n2nc(CCCO)nc2N1 (stereo not given)	-9	2	6	1.1	-8	10
O=C(C1CCN(S(=O)(=O)c2cccc3cccnc23)CC1)N1CCN(c2ccc(Cl)cc2)CC1	-16	0	0	1.5	0	10
CC1CCN(CCc2nc3cc(NC(=O)NC4CCCCC4)ccc3n2C)CC1	-5	-1	-3	2*	5	-11
O=C(c1ccc(C(=O)N2CCCc3ccccc32)s1)N1CCCc2ccccc21	-10	6	-6	1.5	9	-10
Cc1ccc(C)c(NC(=O)c2ccc[n+](Cc3ccc([N+](=O)[O-])cc3)c2)c1	-6	-3	11	0.8	-7	4
COc1ccccc1NC(=O)c1oc2ccccc2c1NC(=O)c1ccco1	-21	9	7	1	-9	5
COc1ccc(OC)c(NC2c3ccccc3C(=O)N2Cc2ccc3c(c2)OCO3)c1 (stereo not given)	-13	3	0	1.3	-3	0
Cc1ccc(O)c(C(=O)c2cc(C#N)c(=O)n(-c3c(C)n(C)n(-c4ccccc4)c3=O)c2)c1	-4	79*	8	1.1	-6	-133
Cc1nc(SCc2ccccc2C)n[nH]1	-12	4	-14	2*	13	-12
COc1ccc(NC(=O)C2C3C=CC(O3)C2C(=O)NCc2cccnc2)cc1 (stereo not given)	-17	2	-3	1	1	-7
CCOc1ccc2nc(NC(=O)C(NS(=O)(=O)c3cccc4nsnc34)C(C)C)sc2c1 (stereo not given)	-1	5	-5	2.4*	4	25
CN(C)S(=O)(=O)c1ccc(C(=O)Nc2ccc(F)cc2F)cc1	66*	2	/	1.1	/	-8
Cc1noc(C(=O)N2CC3(C)CC2CC(C)(C)C3)c1Cl (stereo not given)	70*	2	/	1.2	/	12
CCOC(=O)C1=C(C)OC(N)=C(C#N)C1c1c(C)nn(-c2ccc(C)cc2)c1Cl (stereo not given)	-8	17	-30	1.4	33*	-8
c1coc(Cn2c(SCc3nc4ccccc4[nH]3)nnc2-c2cnccn2)c1	-5	4	-5	2.2*	3	12
O=C(CSc1nnc(-c2ccco2)n1Cc1ccccc1)c1ccccc1	-17	7	2	1.6	-3	11
